Article PMC2773291 (Journal of medicinal chemistry, 2009)
Peptide text beside a SMILES is read from it. * marks the point of attachment. Pyropheophorbide(a) = C=Cc1c(C)c2cc3nc(c4c5[nH]c(cc6nc(cc1[nH]2)C(C)=C6CC)c(C)c5C(=O)C4)[C@@H](CCC(=O)*)[C@@H]3C; X1 = CCN(CC)c1ccc2nc3ccc(N=Nc4ccc(N(C)CCCC(=O)*)cc4)cc3[n+](-c3ccccc3)c2c1

Experiments:
HEK-mFAP cells (FAP+) [1] = assay: HPLC-MS of culture media after incubation with HEK-mFAP cells; assay type: cell-based, human; settings: for cleavage in culture media of HEK-mFAP cells (HPLC-MS): media after incubation for the confocal study, 25 μM, 6 h
Procedure, shortened: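 Probe-containing FAP-expressing HEK293 culture media were collected after incubation and analysed by HPLC-MS for cleaved probe. One set came from flow cytometry (6.25 μM in FBS-free DMEM, up to 24 h, 37°C). The other came from confocal work (25 μM, 6 h, 37°C).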

HEK-Vector cells = assay: In vitro photocytotoxicity; assay type: cell-based, human; settings: for photocytotoxicity toward HEK-Vector cells in the presence of light: FAP-PPB 8 μM, FAP-PP 4 μM, 2D-FAP-PPB 8 μM, 2 J cm^−2, MTT
tumor site = assay: Tumor accumulation after intravenous tail-vein injection; assay type: in vivo
mFAP = molecular target: T1, mFAP (Mus musculus, UniProt P97321); assay: mFAP activity assay; assay type: biochemical, murine; settings: 37°C
T1 sequence (P97321 26-761 limits assumed): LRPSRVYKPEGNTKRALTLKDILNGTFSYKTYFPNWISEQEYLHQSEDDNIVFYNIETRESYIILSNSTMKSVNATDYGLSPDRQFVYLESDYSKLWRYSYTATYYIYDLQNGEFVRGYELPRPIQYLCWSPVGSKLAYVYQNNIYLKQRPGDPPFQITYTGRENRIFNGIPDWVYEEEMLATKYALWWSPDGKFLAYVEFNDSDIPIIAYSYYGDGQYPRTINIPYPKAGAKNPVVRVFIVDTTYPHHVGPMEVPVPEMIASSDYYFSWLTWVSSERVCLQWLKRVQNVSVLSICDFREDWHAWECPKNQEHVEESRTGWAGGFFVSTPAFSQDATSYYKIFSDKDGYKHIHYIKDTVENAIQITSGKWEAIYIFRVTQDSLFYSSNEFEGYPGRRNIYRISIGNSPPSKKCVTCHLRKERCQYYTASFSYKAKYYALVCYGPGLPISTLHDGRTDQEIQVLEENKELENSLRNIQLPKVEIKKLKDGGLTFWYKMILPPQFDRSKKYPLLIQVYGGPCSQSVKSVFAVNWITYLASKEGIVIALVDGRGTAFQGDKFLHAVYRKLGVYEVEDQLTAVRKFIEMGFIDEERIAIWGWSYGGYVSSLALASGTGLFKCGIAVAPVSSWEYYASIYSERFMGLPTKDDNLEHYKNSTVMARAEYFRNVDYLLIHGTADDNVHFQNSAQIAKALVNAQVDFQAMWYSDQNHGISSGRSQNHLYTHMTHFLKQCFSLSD
Procedure, shortened: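 Probe at 0.1, 0.3, 0.5, 0.7, 1, 2 and 6 μM (predissolved in 2.5 μL DMSO plus 0.5 μL Tween 80, then 1 mL 0.12 M NaCl/0.12 M TRIS, pH 7.37) was incubated with murine FAP (2 μg) at 37°C. Fluorescence was read continuously (ex 650, em 675 nm). After 1 h, 10 μg enzyme was added and reading continued 2 h. Triplicates were run. Vmax, Km, kcat and kcat/Km came from nonlinear Michaelis-Menten fits of initial rates (10% substrate depleted).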

HEK-Vector tumor = assay: Mouse xenograft in vivo imaging and ex vivo validation, HEK-Vector tumor; design: species or system nude mice
Procedure, shortened: (§1)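 Athymic female nude mice carried 1 × 10^7 FAP-transfected HEK293 cells on the left flank and 1 × 10^7 vector cells on the right, or FAP cells on both flanks. After 3 weeks (tumors 5–10 mm) mice received 4 days of low-fluorescence diet and ketamine/acepromazine anaesthesia. Probe (25 nmol in 30 μL aqueous, 2 μL DMSO, 0.5 μL Tween 80) was injected intratumorally at several sites. Imaging before and at intervals to 24 h used ex 650 nm, em ≥700 nm, 200 ms exposure; signal normalised to exposure time and ROI area.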

[2] = system: HT29 tumor (FAP on stromal fibroblasts); assay: HT29 mouse xenograft in vivo imaging and frozen-section microscopy; design: species or system nude mouse
HEK-mFAP cells (FAP+) [3] = assay: Confocal microscopic studies, HEK-mFAP cells; assay type: cell-based, human; settings: 25 μM, 6 h, 37°C, FBS-free medium
Procedure, shortened: (§2)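 HEK293 stably expressing full-length wild-type murine FAP, grown in DMEM with 10% FBS, 2 mM L-glutamine and G418 200 μg mL−1. Cells seeded at 1.5 × 10^4/well for 2 days, then kept overnight in FBS-free DMEM. Probe was diluted in this conditioned medium to 25 μM and applied 6 h at 37°C, 5% CO2. Cells were fixed in 3% formaldehyde (20 min, dark), DAPI-mounted, and imaged confocally (405 and 633 nm lasers).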

murine FAP (mFAP) = molecular target: T2, murine FAP (mFAP) (Mus musculus, UniProt P97321); assay: Activation of FAP-PPB by murine FAP in buffer; assay type: biochemical
T2 sequence (P97321 26-761 limits assumed): T1 sequence (P97321 26-761 limits assumed)
Procedure, shortened: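 In-house expressed, purified murine FAP (2 μg) incubated with probe (1 nmol, predissolved in 2.5 μL DMSO plus 0.5 μL Tween 80, then 1 mL 0.12 M NaCl/0.12 M TRIS, pH 7.37); probe:enzyme about 50:1. Fluorescence followed in real time at 37°C (ex 650 nm, em 675 nm). Cleavage also tracked by HPLC-MS every 30 min until complete.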

HEK-Vector cells (FAP−) = assay: Confocal microscopic studies, HEK-Vector cells; assay type: cell-based, human; settings: 25 μM, 6 h, 37°C, FBS-free medium
Procedure, shortened: as §2, with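 “carrying empty vector,” for “expressing full-length wild-type murine FAP,”, “hygromycin B” for “G418”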

[4] = molecular target: dipeptidyl peptidase IV (DPPIV) (Homo sapiens, UniProt P27487); assay: Stability of FAP-PPB toward DPPIV; settings: FAP-PPB 1 nmol in 1 mL 20mM TRIS pH 7.5, PPB:DPPIV = 228:1, 37 °C
Sequence of dipeptidyl peptidase IV (DPPIV) (P27487 29-766 limits assumed, species assumed): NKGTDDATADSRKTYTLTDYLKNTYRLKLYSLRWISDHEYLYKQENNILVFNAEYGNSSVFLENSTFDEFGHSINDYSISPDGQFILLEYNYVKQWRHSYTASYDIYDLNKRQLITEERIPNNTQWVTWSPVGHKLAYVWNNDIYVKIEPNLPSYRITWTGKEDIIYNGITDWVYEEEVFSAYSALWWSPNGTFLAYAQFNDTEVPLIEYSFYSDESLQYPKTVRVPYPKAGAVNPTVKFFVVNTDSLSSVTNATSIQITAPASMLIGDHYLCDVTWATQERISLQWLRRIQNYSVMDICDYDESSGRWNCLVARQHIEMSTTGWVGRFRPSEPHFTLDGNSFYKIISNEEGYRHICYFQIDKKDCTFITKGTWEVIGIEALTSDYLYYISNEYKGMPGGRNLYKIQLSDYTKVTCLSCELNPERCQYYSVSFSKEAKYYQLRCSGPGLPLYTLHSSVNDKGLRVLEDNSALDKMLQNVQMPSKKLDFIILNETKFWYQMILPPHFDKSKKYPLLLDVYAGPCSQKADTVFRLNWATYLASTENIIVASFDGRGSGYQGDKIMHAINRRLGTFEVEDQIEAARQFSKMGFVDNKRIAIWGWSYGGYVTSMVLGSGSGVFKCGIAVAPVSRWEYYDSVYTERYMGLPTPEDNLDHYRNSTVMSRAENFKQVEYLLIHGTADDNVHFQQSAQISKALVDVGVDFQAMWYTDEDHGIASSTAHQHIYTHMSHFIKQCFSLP

[5] = system: HEK-mFAP and HEK-Vector cells; assay: Flow cytometric studies, HEK-mFAP versus HEK-Vector cells; assay type: cell-based, human; settings: 6.25 μM
Procedure, shortened: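 Transfected HEK293 lines (murine FAP or empty vector) seeded at about 7 × 10^5 cells/well for 2 days, then kept overnight in FBS-free DMEM. Probe diluted in this conditioned medium to 6.25 μM and applied 1, 2, 4, 6 or 24 h at 37°C. Cells were centrifuge-washed three times, fixed in 2% paraformaldehyde for 10 min, and read by flow cytometry (ex 633 nm, em 660–690 nm; 10000 cells). Three independent experiments.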

HEK-mFAP tumor = assay: Mouse xenograft in vivo imaging and ex vivo validation, HEK-mFAP tumor; design: species or system nude mice
Procedure, shortened: as §1

HEK-mFAP cells = assay: In vitro photocytotoxicity; assay type: cell-based, human; settings: for photocytotoxicity toward HEK-mFAP cells in the presence of light: FAP-PPB 8 μM, FAP-PP 4 μM, 2D-FAP-PPB 8 μM, 2 J cm^−2, MTT
[6] = Quenching efficiency measurements; assay type: physicochemical; settings: FAP-PP quenched by free BHQ3 in DMSO; slope of linear Stern-Volmer plot
Procedure, shortened: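 Unquenched peptide-photosensitizer (1 μM in DMSO) was mixed with varying concentrations of free BHQ3 quencher. Fluorescence was corrected using absorbance at the excitation and emission wavelengths. Data were fitted to F0/F = 1 + KSV[Q], and KSV was taken from the slope of the Stern-Volmer plot.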

[7] = 10 micron frozen sections, 24 h post-injection
[8] = tumor homogenized, DMSO extract, 24 h post-injection of 25 nmol intra-tumor

C=Cc1c(C)c2cc3nc(c4c5[nH]c(cc6nc(cc1[nH]2)C(C)=C6CC)c(C)c5C(=O)C4)[C@@H](CCC(=O)N[C@H](C(=O)N[C@@H](CO)C(=O)NCC(=O)N1CCC[C@H]1C(=O)N[C@@H](CC(N)=O)C(=O)N[C@@H](CCC(N)=O)C(=O)N[C@@H](CCC(=O)O)C(=O)N[C@@H](CCC(N)=O)C(=O)N[C@@H](CCCCNC(=O)CCCN(C)c1ccc(N=Nc2ccc4nc5ccc(N(CC)CC)cc5[n+](-c5ccccc5)c4c2)cc1)C(N)=O)[C@@H](C)O)[C@@H]3C [FAP-PPB, Pyro-TSGPNQEQK(BHQ3)] ({Pyropheophorbide(a)}-TSGPNQEQK(X1)-NH2; C-terminus assumed)
FAP-PPB cleaved in media after incubation with HEK-mFAP cells (HEK-mFAP cells (FAP+) [1]; 6.25 μM, 24 h incubation, HPLC-MS, data not shown): approximately 70% | cleavage in culture media of HEK-mFAP cells (HPLC-MS) (HEK-mFAP cells (FAP+) [1]): two peaks corresponding to fragments Pyro-TSGP and NQEQK-BHQ3 were identified | cytotoxicity toward HEK-Vector cells in the absence of light (HEK-Vector cells; 8 μM, 24 h, MTT): non-cytotoxic in the absence of light | photocytotoxicity toward HEK-Vector cells in the presence of light (HEK-Vector cells): not in the HEK-Vector cells | accumulation at the tumor site (tumor site): no selective accumulation | specificity constant (kcat/Km) (mFAP): 29200 M⁻¹ s⁻¹ | Pyro fluorescence in HEK-Vector tumor frozen sections (confocal) (HEK-Vector tumor; [7]): very weak signal | fluorescence signal in HEK-Vector tumor relative to HEK-mFAP tumor (HEK-Vector tumor; 24 h post injection, fluorescence intensity per exposure time at tumor site): about half | cleavage in HEK-Vector tumor extract (HPLC-MS) (HEK-Vector tumor; [8]): no cleavage was observed | in vivo fluorescence in HT29 tumor ([2]; 25 nmol intra-tumor injection, left flank): strong fluorescence signal was observed immediately and it lasted for 24 h | Pyro fluorescence in HT29 tumor frozen section (confocal) ([2]; after in vivo imaging): bright Pyro’s fluorescence signals within both cancer cells and fibroblasts | intracellular fluorescence in HEK-mFAP cells (confocal) (HEK-mFAP cells (FAP+) [3]): bright intracellular fluorescence signal | time to complete cleavage by mFAP (murine FAP (mFAP); HPLC-MS every 30 min, PPB:FAP about 50:1, TRIS buffer pH 7.37, 37°C): 4 h | fluorescence increase on complete cleavage by mFAP (murine FAP (mFAP); TRIS buffer pH 7.37, 37°C, complete fluorescence restoration): 200 fold | intracellular fluorescence in HEK-Vector cells (confocal) (HEK-Vector cells (FAP−)): minimal fluorescence signal | HPLC analysis after incubation with DPPIV ([4]; 2 h, HPLC-MS): only a single peak corresponding to the intact FAP-PPB | fluorescence intensity change on incubation with DPPIV ([4]; over 2 h): No significant increase in fluorescence intensity | dark toxicity (distribution and shape of cells in flow cytometry) ([5]; 1 to 24 h, both cell lines, no light): does not have dark toxicity to both cell lines | fluorescence intensity in HEK-mFAP cells compared to HEK-Vector cells ([5]; flow cytometry, 1 h incubation): about 8 fold | time to activation of FAP-PPB in tumor (HEK-mFAP tumor; 25 nmol intra-tumor injection, in vivo fluorescence imaging): ≤ 5 min | Pyro fluorescence in HEK-mFAP tumor frozen sections (confocal) (HEK-mFAP tumor; [7]): strong Pyro’s fluorescence signal | cytotoxicity toward HEK-mFAP cells in the absence of light (HEK-mFAP cells; 8 μM, 24 h, MTT): non-cytotoxic in the absence of light | cell viability of HEK-mFAP cells with light (HEK-mFAP cells; 8 μM, 24 h incubation, 670 nm laser, 130 mW cm^−2, 2 J cm^−2, MTT): 55% | photocytotoxicity toward HEK-mFAP cells in the presence of light (HEK-mFAP cells): significant photocytotoxicity

Pyro-TSGPNQEQK [FAP-PP]
Stern-Volmer quenching constant (KSV) [6]: 5.3 × 10^4 mol^−1dm^3 | photocytotoxicity toward HEK-Vector cells in the presence of light (HEK-Vector cells): could kill both cell lines

Pyro-TSGpnQEQK(BHQ3) [2D-FAP-PPB]
cleavage in culture media of HEK-mFAP cells (HPLC-MS) (HEK-mFAP cells (FAP+) [1]): no cleavage was observed | photocytotoxicity toward HEK-Vector cells in the presence of light (HEK-Vector cells): essentially non-cytotoxic | intracellular fluorescence in HEK-mFAP cells (confocal) (HEK-mFAP cells (FAP+) [3]): no significant fluorescence | intracellular fluorescence in HEK-Vector cells (confocal) (HEK-Vector cells (FAP−)): no significant fluorescence | cleavage in HEK-mFAP tumor extract (HPLC-MS) (HEK-mFAP tumor; [8]): little non-specific cleavages | photocytotoxicity toward HEK-mFAP cells in the presence of light (HEK-mFAP cells): essentially non-cytotoxic
